Assay [1] concerns C6. Nature of the assay: Cytotoxicity against rat C6 cells assessed as reduction in cell viability after 48 hrs by MTT assay. The settings on record: for IC50: C6, 48 h. Type of assay: functional, cell-based. In short, it runs like this: (§1)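 C6 rat glioma cells in DMEM/10% FBS at 37 °C, 5% CO2. Seeded at 1 × 10^4 cells/well and exposed 48 h to 5–50 μM in DMSO, with a 1% DMSO vehicle control. MTT added at 0.5 mg/mL final for 60 min at 37 °C. Formazan dissolved in DMSO and read at 492 nm. Viability expressed as % of control. IC50 by linear regression of % inhibition against log concentration.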
For orientation: Formazan colour is commonly taken as a measure of viable cells.

The test system of assay [2] is C6. Briefly: Antiproliferative activity against rat C6 cells at 5 to 50 uM after 48 hrs by Neubauer chamber method. Type of assay: functional, cell-based. Summed up:
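C6 rat glioma cells (ATCC) grown in DMEM/10% FBS with penicillin/streptomycin and Fungizone at 37 °C, 5% CO2. Plated at 5 × 10^3 cells/well and treated 48 h with 5, 10, 25 or 50 μM, dissolved in DMSO. Vehicle control was 1% DMSO. Cells then trypsinized and aliquots counted in a Neubauer chamber. ANOVA with Tukey post-test versus control.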

Assay [3] has as its system C6. Nature of the assay: Cytotoxicity against rat C6 cells assessed as reduction in cell viability at 10 uM after 48 hrs by MTT assay. It is filed as functional, cell-based. In short, it runs like this:
as §1

Assay [4] concerns C6. Nature of the assay: Cytotoxicity against rat C6 cells assessed as reduction in cell viability at 5 uM after 48 hrs by MTT assay relative to control. Type of assay: functional. In short, it runs like this: as §1
Assay [5] deals with C6. Briefly: Potency index, ratio of monastrol-palmitic acid IC50 to compound IC50 for cytotoxicity against rat C6 cells. It is filed as functional.

Activity calls are given as the source filed them. The rule behind the calls is not given here.

As to `CCCCCCCC/C=C\CCCCCCCC1=C(C(=O)OC)C(c2cccc(O)c2)NC(=O)N1` (stereo not drawn), in the assay on C6 [1], the IC50 (as a rule, the midpoint of a concentration-inhibition curve) turned out to be 166 µM. For the same compound, the outcome in the assay with C6 [2] and with C6 [3] was Active.
In the case of `CCCCCCCCCCCCCCCCCC1=C(C(=O)OC)C(c2cccc(O)c2)NC(=O)N1` (stereo not drawn), in the assay with C6 [1], the 50% inhibitory concentration (IC50) is 21.8 µM. Further, the outcome in the assay on C6 [2] and with C6 [4] was Active.
Turning to `CCCCCCCCCCCCCCCC1=C(C(=O)OC)C(c2cccc(O)c2)NC(=S)N1` (stereo not drawn), the “Ratio IC50” value with C6 [5] is listed as 2.5. In the assay on C6 [1], the Activity result was “Dose-dependent effect” and the IC50 is 5.11 µM. The outcome in the assay on C6 [2] was Active. In the assay on C6 [4], the Activity is recorded as 50%.
As to `CCCCCCCCCCCCCCCCCC1=C(C(=O)OC)C(c2cccc(O)c2)NC(=S)N1` (stereo not drawn), the “Ratio IC50” value in the assay with C6 [5] was 2.5. In the assay with C6 [1], the Activity result was “Dose-dependent effect” and the IC50 was 6.85 µM. Besides, the outcome in the assay with C6 [2] was Active. The Activity in the assay on C6 [4] amounted to 50%.
As to `CCOC(=O)C1=C(C)NC(=S)NC1c1cccc(O)c1` (stereo not drawn) [MONASTROL], the IC50 with C6 [1] amounted to 87.8 µM. Moreover, in the assay with C6 [2], the outcome was Active.
Consider `CCCCCCCC/C=C\CCCCCCCC1=C(C(=O)OC)C(c2cccc(O)c2)NC(=S)N1` (stereo not drawn), for which the half-inhibitory concentration (IC50) in the assay on C6 [1] worked out at 38.4 µM. Also, the outcome in the assay with C6 [2] was Active.
In the case of `CCCCCCCCCCCCCCCC1=C(C(=O)OC)C(c2cccc(O)c2)NC(=O)N1` (stereo not drawn), the IC50 in the assay with C6 [1] turned out to be 79.4 µM. Moreover, the outcome with C6 [2] and with C6 [4] was Active.
